Data from ChEMBL document CHEMBL2177000, “Pharmacokinetic optimization of class-selective histone deacetylase inhibitors and identification of associated candidate predictive biomarkers of hepatocellular carcinoma tumor response” (J Med Chem, 2012).
Each block holds one molecule with its values, some of them ahead of it.

What was measured:
[1] = test system: Bel-7402; type: functional, Homo sapiens
[2] = test system: SK-HEP1; type: functional, Homo sapiens
[3] = test system: SMMC-7721; type: functional, Homo sapiens
[4] = test system: BGC-823; type: functional, Homo sapiens
[5] = test system: SGC-7901; type: functional, Homo sapiens
[6] = test system: MGC-803; type: functional, Homo sapiens
[7] = test system: HGC-27; type: functional, Homo sapiens
[8] = target: Cytochrome P450 2C9 (Homo sapiens, UniProt P11712); experiment: Inhibition of CYP2C9 in human liver microsomes in presence of NADPH by LC-MS/MS method; type: ADME, Microsome
Sequence of Cytochrome P450 2C9 (P11712 whole entry): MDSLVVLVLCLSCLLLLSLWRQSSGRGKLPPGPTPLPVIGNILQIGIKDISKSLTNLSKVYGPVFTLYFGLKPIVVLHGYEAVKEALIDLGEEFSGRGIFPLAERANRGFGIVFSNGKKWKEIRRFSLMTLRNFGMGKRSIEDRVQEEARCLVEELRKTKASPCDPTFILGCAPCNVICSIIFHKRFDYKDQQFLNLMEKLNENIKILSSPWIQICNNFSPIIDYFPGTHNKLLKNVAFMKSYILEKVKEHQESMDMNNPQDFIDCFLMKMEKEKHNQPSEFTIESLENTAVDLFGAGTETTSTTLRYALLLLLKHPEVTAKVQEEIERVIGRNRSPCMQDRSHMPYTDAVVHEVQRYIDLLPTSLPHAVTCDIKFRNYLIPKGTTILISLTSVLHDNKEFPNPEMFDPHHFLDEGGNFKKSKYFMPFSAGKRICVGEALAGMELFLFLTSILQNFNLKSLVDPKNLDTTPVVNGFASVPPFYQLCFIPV

[9] = target: Histone deacetylase (Homo sapiens) (UniProt Q13547+O15379+Q9UBN7+Q92769+Q9UQL6+Q8WUI4+Q9BY41+Q96DB2+P56524+Q9UKV0+Q969S8); experiment: Inhibition of Class 1 histone deacetylase in human HeLa cells assessed as induction in p21 protein expression at 3 uM incubated for 16 hrs by luciferase reporter gene assay relative to HDAC inhibitor entinostat; type: cell-based; set-up: scale not given: the % may be the effect or the level left
[10] = Oral bioavailability in BALB/C mouse at 10 mg/kg by LC-MS/MS method; type: ADME, organism-based; settings: BALB/C, in vivo
Outline: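 Bioavailability from single-dose iv (2 mg/kg, 5% DMSO/40% PEG400/55% saline) and oral gavage (10 mg/kg, 0.445% microcrystalline cellulose microsuspension) studies in BALB/C nude mice (N = 16 per arm); plasma at eight (po) or nine (iv) time points, LC-MS/MS, noncompartmental analysis.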

[11] = Cmax in BALB/C mouse at 10 mg/kg, po or 2 mg/kg, iv by LC-MS/MS method; type: ADME, organism-based; settings: BALB/C, in vivo
Outline: (§1)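 Female-unspecified BALB/C nude mice (15−20 g, N = 16 per arm); iv bolus 2 mg/kg in 5% DMSO/40% PEG400/55% saline and/or oral gavage 10 mg/kg as 0.445% microcrystalline cellulose microsuspension. Blood sampled at nine (iv) or eight (po) time points into sodium heparin tubes; plasma by LC-MS/MS; noncompartmental analysis.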

[12] = target: Cytochrome P450 2C19 (Homo sapiens, UniProt P33261); experiment: Inhibition of CYP2C19 in human liver microsomes in presence of NADPH by LC-MS/MS method; type: ADME, Microsome
Sequence of Cytochrome P450 2C19 (P33261 whole entry): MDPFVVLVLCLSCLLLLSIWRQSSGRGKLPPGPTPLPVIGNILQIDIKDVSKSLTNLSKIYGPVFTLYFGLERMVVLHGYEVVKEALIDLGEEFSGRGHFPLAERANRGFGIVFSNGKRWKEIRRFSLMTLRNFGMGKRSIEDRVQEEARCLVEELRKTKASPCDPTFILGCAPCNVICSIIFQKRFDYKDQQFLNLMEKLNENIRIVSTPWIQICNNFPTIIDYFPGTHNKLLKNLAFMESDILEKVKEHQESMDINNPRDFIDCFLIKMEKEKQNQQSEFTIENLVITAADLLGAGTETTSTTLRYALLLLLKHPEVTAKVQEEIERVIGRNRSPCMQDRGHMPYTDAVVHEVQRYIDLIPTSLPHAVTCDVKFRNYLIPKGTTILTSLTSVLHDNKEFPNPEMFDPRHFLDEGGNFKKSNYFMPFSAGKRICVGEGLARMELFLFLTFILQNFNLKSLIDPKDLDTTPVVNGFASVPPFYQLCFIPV

[13] = Tmax in BALB/C mouse at 10 mg/kg, po or 2 mg/kg, iv by LC-MS/MS method; type: ADME, organism-based; settings: BALB/C, in vivo
Outline: (§2)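 Single-dose PK: iv bolus 2 mg/kg in 5% DMSO/40% PEG400/55% saline and/or oral gavage 10 mg/kg as 0.445% microcrystalline cellulose microsuspension; BALB/C nude mice (15−20 g, N = 16 per arm) or male Sprague−Dawley rats (250 ± 20 g, N = 3). Blood at eight (po) or nine (iv) time points into sodium heparin, plasma by LC-MS/MS, noncompartmental analysis.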

[14] = target: T1, Cytochrome P450 1A2 (Homo sapiens, UniProt P05177); experiment: Inhibition of CYP1A2 in human liver microsomes in presence of NADPH by LC-MS/MS method; type: ADME, Microsome
T1 sequence (P05177 whole entry): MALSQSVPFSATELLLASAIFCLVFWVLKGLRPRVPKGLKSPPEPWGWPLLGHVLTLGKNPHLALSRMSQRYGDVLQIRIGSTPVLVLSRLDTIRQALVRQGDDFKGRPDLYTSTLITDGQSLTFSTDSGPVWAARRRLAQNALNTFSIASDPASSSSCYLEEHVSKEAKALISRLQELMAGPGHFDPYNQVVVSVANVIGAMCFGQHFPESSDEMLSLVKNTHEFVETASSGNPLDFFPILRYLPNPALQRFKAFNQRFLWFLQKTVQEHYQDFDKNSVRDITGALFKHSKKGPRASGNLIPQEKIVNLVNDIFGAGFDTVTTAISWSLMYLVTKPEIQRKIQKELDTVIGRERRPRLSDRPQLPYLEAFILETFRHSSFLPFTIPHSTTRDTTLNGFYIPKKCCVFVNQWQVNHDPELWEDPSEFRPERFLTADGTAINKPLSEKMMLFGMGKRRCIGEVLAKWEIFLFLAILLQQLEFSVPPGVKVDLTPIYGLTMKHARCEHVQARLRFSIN

[15] = Clearance in human liver microsomes at 1 uM incubated for 10 mins by LC-MS/MS method; type: ADME, Microsome
Outline: (§3)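 Liver microsomes (human or mouse, 0.5 mg/mL) in 100 mM potassium phosphate pH 7.4 with 1 μM compound, prewarmed 10 min at 37 °C, started with NADPH (10 mM); stopped at 0, 3, 6, 9, 15, 30 min with ice-cold methanol containing tolbutamide internal standard; LC-MS/MS. Hepatic clearance (mL/min/kg) calculated from intrinsic clearance.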

[16] = Volume of distribution at steady state in BALB/C mouse at 10 mg/kg, po or 2 mg/kg, iv by LC-MS/MS method; type: ADME, organism-based; set-up: unit not given here; settings: in vivo, read-out: Vdss
Outline: as §2

[17] = Clearance in BALB/C mouse at 10 mg/kg, po or 2 mg/kg, iv by LC-MS/MS method; type: ADME, organism-based; settings: in vivo
Outline: as §1

[18] = target: Voltage-gated inwardly rectifying potassium channel KCNH2 (Homo sapiens, UniProt Q12809); experiment: Inhibition of human ERG expressed in CHO cells by patch clamp method; type: cell-based
Sequence of Voltage-gated inwardly rectifying potassium channel KCNH2 (Q12809 whole entry): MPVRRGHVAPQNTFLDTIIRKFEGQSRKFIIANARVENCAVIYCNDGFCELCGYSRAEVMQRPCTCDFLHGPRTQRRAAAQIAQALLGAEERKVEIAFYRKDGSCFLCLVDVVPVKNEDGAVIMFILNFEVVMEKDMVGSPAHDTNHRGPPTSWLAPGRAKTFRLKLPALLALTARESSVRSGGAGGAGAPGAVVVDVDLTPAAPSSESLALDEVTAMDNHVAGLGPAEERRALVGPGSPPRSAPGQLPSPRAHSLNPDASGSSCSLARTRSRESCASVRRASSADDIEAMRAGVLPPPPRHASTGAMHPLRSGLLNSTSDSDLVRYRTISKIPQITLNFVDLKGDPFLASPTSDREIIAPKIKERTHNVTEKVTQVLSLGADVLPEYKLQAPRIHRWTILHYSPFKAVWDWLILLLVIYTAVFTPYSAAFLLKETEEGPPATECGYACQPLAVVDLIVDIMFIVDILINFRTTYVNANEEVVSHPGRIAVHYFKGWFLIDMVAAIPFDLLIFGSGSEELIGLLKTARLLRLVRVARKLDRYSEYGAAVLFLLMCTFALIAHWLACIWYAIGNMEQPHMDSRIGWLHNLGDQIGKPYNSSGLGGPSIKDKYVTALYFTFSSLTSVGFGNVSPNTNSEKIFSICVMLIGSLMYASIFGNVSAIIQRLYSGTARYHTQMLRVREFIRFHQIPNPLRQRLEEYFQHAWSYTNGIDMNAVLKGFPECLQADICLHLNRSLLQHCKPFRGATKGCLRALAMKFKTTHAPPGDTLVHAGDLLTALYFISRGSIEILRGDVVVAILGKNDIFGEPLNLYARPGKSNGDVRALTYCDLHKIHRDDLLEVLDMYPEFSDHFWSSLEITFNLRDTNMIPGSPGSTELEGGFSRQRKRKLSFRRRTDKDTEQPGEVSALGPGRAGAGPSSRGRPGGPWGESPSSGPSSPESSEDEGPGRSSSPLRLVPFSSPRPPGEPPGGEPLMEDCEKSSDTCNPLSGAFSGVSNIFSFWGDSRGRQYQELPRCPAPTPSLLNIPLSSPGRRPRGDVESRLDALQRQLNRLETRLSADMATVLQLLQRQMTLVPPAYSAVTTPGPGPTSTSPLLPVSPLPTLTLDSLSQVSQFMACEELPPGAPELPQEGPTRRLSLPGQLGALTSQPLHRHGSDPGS

[19] = Clearance in mouse liver microsomes at 1 uM incubated for 10 mins by LC-MS/MS method; type: ADME, Microsome
Outline: as §3

[20] = AUC in BALB/C mouse at 10 mg/kg, po or 2 mg/kg, iv by LC-MS/MS method; type: ADME, organism-based, Plasma; settings: BALB/C, plasma
Outline: as §1

[21] = target: Cytochrome P450 3A4 (Homo sapiens, UniProt P08684); experiment: Inhibition of CYP3A4 in human liver microsomes in presence of NADPH by LC-MS/MS method; type: ADME, Microsome
Sequence of Cytochrome P450 3A4 (P08684 whole entry): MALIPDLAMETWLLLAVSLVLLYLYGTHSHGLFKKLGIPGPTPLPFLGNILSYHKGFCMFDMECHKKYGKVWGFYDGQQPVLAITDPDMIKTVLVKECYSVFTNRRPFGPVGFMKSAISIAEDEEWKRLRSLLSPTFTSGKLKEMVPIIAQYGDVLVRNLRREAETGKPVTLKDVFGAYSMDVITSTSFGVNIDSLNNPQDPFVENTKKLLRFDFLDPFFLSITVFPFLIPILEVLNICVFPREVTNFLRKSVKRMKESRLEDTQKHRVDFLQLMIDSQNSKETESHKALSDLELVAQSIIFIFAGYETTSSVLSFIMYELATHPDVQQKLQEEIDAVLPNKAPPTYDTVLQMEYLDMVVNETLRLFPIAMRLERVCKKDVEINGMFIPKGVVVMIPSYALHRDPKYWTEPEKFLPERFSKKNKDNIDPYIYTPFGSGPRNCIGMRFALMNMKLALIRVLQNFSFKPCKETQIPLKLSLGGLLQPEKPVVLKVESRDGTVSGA

[22] = target: Cytochrome P450 2D6 (Homo sapiens, UniProt P10635); experiment: Inhibition of CYP2D6 in human liver microsomes in presence of NADPH by LC-MS/MS method; type: ADME, Microsome
Sequence of Cytochrome P450 2D6 (P10635 whole entry): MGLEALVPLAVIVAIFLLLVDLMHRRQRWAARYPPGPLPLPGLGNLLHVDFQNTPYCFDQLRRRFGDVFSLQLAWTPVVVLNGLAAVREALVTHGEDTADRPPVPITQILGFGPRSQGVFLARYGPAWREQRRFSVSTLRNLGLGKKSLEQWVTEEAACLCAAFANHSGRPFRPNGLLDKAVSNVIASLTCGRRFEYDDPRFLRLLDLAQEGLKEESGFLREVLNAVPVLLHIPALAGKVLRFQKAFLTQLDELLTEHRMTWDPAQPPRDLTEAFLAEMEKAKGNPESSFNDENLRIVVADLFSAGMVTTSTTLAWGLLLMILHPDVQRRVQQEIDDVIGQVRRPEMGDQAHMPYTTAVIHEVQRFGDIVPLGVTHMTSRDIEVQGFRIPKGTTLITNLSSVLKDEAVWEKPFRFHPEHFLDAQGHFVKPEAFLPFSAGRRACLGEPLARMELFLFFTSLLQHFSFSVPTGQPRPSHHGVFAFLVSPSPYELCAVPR

[23] = Half life in BALB/C mouse at 10 mg/kg, po or 2 mg/kg, iv by LC-MS/MS method; type: ADME, organism-based; settings: BALB/C, in vivo
Outline: as §1

[24] = Tmax in BALB/C mouse at 5 mg/kg, po or 1 mg/kg, iv by LC-MS/MS method; type: ADME, organism-based; settings: in vivo
Outline: (§4)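 Nude-mouse PK at reduced doses, 1 mg/kg iv bolus (5% DMSO, 40% PEG400, 55% saline) and 5 mg/kg oral gavage (microcrystalline cellulose microsuspension); plasma from serial heparinized blood samples (eight po, nine iv time points) quantified by LC-MS/MS, parameters by noncompartmental methods.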

[25] = Clearance in BALB/C mouse at 5 mg/kg, po or 1 mg/kg, iv by LC-MS/MS method; type: ADME, organism-based; settings: in vivo
Outline: (§5)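 BALB/C nude mice (15−20 g) given 5 mg/kg po and 1 mg/kg iv; blood collected at eight (po) or nine (iv) time points into sodium heparin tubes, plasma stored at −20 °C, measured by LC-MS/MS and analysed noncompartmentally.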

[26] = Cmax in BALB/C mouse at 5 mg/kg, po or 1 mg/kg, iv by LC-MS/MS method; type: ADME, organism-based; settings: in vivo
Outline: as §5

[27] = Volume of distribution at steady state in BALB/C mouse at 5 mg/kg, po or 1 mg/kg, iv by LC-MS/MS method; type: ADME, organism-based; settings: in vivo, read-out: Vdss
Outline: as §4

[28] = Oral bioavailability in BALB/C mouse at 5 mg/kg by LC-MS/MS method; type: ADME, organism-based; settings: in vivo
Outline: as §5

[29] = Half life in BALB/C mouse at 5 mg/kg, po or 1 mg/kg, iv by LC-MS/MS method; type: ADME, organism-based; settings: in vivo
Outline: as §5

[30] = AUC in BALB/C mouse at 5 mg/kg, po or 1 mg/kg, iv by LC-MS/MS method; type: ADME, organism-based; settings: plasma
Outline: as §5

- GI90 [1]: 8 µM
- GI90 [2]: 13 µM
- GI90 [3]: 11 µM
- GI90 [4]: 7.1 µM
- GI90 [5]: 2.5 µM
- GI90 [6]: 8.9 µM
- GI90 [7]: >30 µM
SMILES: Nc1ccccc1NC(=O)c1ccc(CNC(=O)OCc2cccnc2)cc1 [ENTINOSTAT]

- IC50 [8]: 3 µM
- Activity [9]: 100%
- bioavailability [10]: 58%
- Cmax [11]: 957 ng/mL
- IC50 [12]: 10 µM
- Tmax [13]: 0.25 h
- IC50 [14]: 26 µM
- CLhep predicted at 1 µM [15]: 11 mL/min/kg
- Vd [16]: 4.1
- clearance [17]: 20 mL/min/kg
- CLhep predicted at 1 µM [19]: 24 mL/min/kg
- AUC [20]: 7100 ng·h/mL
- IC50 [21]: 2 µM
- IC50 [22]: 2 µM
- half-life [23]: 15 h
SMILES: Nc1ccccc1NC(=O)/C=C/c1ccc([C@H]2CN(CCO)C[C@@H]2C(=O)Nc2ccc(Cl)cc2)cc1 (racemic)
- IC50 [18]: 15 µM

- Tmax [24]: 2 h
- Activity [9]: 250%
- clearance [25]: 127 mL/min/kg
- CLhep predicted at 1 µM [15]: 5 mL/min/kg
- Cmax [26]: 170 ng/mL
- Vd [27]: 16 L
- CLhep predicted at 1 µM [19]: 34 mL/min/kg
- bioavailability [28]: 95%
- half-life [29]: 5 h
- AUC [30]: 624 ng·h/mL
SMILES: CN1C[C@H](C(=O)Nc2ccc(F)cc2)[C@@H](c2ccc(/C=C/C(=O)Nc3ccccc3N)cc2)C1 (racemic)
